Source: ChEMBL document CHEMBL1132552, “Synthesis, characterization, and structure-activity relationships of amidine-substituted (bis)benzylidene-cycloketone olefin isomers as potent and selective factor Xa inhibitors” (J Med Chem, 1999)

Columns and labels:
[1] = molecular target: Coagulation factor X (Homo sapiens, UniProt P00742); test: In vitro inhibition of human coagulation factor Xa (Xa) in a purified enzyme system.
Summary of the method: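 Buffer: 150 mM NaCl, 2.5 mM CaCl₂, 50 mM Tris-HCl pH 7.5, 0.1% PEG 6000. For very tight binding, enzyme was lowered to 0.1 nM, or data at 0.3 and 1 nM enzyme were fitted to a modified Morrison equation.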

[2] = molecular target: T1, Serine protease 1 (Bos taurus, UniProt P00760); test: In vitro inhibition of bovine trypsin(Trp).
T1 sequence (P00760 whole entry): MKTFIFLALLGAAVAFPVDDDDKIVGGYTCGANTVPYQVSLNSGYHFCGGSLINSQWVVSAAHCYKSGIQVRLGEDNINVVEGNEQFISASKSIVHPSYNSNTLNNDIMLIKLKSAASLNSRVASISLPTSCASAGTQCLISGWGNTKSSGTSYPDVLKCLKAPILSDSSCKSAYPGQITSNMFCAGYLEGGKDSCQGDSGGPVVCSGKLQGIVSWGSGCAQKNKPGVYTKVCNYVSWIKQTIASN
Summary of the method: (§1)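 Buffer was 150 mM NaCl, 2.5 mM CaCl₂, 50 mM Tris-HCl pH 7.5, 0.1% PEG 6000. Read in a microplate reader at ~23 °C in the dark across varying inhibitor concentrations. Ki from competitive treatment; duplicate runs.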

[3] = molecular target: Prothrombin (Homo sapiens, UniProt P00734); test: In vitro inhibition of human thrombin(FIIa).
Summary of the method: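 Medium: 150 mM NaCl, 2.5 mM CaCl₂, 50 mM Tris-HCl pH 7.5, 0.1% PEG 6000. Microplate reader readings at room temperature (~23 °C), light excluded, varying inhibitor concentrations. Competitive Ki derived; assays in duplicate.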

[4] = molecular target: T1, Serine protease 1; test: In vitro inhibition of bovine trypsin (Trp).; summary of the method: as §1

Sequence of Coagulation factor X (P00742 41-179 limits assumed): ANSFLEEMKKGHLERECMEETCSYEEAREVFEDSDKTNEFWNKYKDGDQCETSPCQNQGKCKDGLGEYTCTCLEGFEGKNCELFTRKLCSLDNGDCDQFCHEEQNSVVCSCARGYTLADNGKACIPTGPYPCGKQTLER
Sequence of Coagulation factor X (P00742 235-488 limits assumed): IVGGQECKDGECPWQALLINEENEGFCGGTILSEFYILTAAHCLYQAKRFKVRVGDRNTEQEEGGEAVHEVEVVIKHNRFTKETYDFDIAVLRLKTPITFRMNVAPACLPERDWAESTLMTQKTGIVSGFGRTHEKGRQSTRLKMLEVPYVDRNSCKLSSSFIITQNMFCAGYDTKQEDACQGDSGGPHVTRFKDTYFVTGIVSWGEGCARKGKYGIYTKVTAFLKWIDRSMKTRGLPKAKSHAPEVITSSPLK

Structure (SMILES) | Ki [1] [µM] | Ki [2] [µM] | Ki [3] [µM] | Ki [4] [µM]
CN(C)C(=N)c1ccc(/C=C2\CCCC/C(=C\c3ccc(C(=N)N)cc3)C2=O)cc1 | 0.35 | 0.5 | 3.7 | 
N=C(N)c1ccc(/C=C2\CCCCCCC/C(=C\c3ccc(C(=N)N)cc3)C2=O)cc1 | 0.96 | 3 | 0.73 | 
CN(C)C(=N)c1ccc(/C=C2\CCCC/C(=C\c3ccc(C(=N)N(C)C)cc3)C2=O)cc1 | > 5 |  | > 5 | > 5
CN(C)C(=N)c1ccc(/C=C2/CCCC/C(=C/c3ccc(C(=N)N)cc3)C2=O)cc1 |  | 0.09 |  | 
N=C(N)c1ccc(/C=C2/CC(c3ccccc3)C/C(=C/c3ccc(C(=N)N)cc3)C2=O)cc1 (stereo not drawn) | 0.0052 | 0.1 | 1.7 | 
NC(=O)c1ccc(/C=C2/CCCC/C(=C/c3ccc(C(N)=O)cc3)C2=O)cc1 | > 5 | > 5 | 2.9 | 
CN(C)C(=N)c1ccc(/C=C2/CCCC/C(=C\c3ccc(C(=N)N(C)C)cc3)C2=O)cc1 | > 5 | > 5 | > 5 | 
N=C(N)c1ccc(/C=C2/CCCCCCC/C(=C\c3ccc(C(=N)N)cc3)C2=O)cc1 |  | 2.1 | 0.15 | 
NC(=O)c1ccc(/C=C2/CCCC/C(=C\c3ccc(C(N)=O)cc3)C2=O)cc1 | > 5 |  |  | 
C/N=C(\N)c1ccc(/C=C2\CCCC/C(=C\c3ccc(C(=N)N)cc3)C2=O)cc1 |  | 0.84 |  | 
C/N=C(/N)c1ccc(/C=C2/CCCC/C(=C\c3ccc(C(=N)N)cc3)C2=O)cc1 | 0.5 | 0.155 | 0.36 | 
N=C(N)c1ccc(/C=C2/CCCCCCC/C(=C/c3ccc(C(=N)N)cc3)C2=O)cc1 |  | 2.2 |  | 
CN(C)C(=N)c1ccc(/C=C2/CCCC/C(=C/c3ccc(C(=N)N(C)C)cc3)C2=O)cc1 | 1.6 | > 5 | > 5 | 
CN(C)C(=N)c1ccc(/C=C2/CCCC/C(=C\c3ccc(C(=N)N)cc3)C2=O)cc1 | 0.052 | 0.015 | 0.12 | 
N=C(N)c1ccc(/C=C2\CC(c3ccccc3)C/C(=C\c3ccc(C(=N)N)cc3)C2=O)cc1 (stereo not drawn) | 3.3 | 0.056 | 0.63 | 
C/N=C(\N)c1ccc(/C=C2/CCCC/C(=C/c3ccc(C(=N)N)cc3)C2=O)cc1 | 0.012 | 0.03 | 1.6 | 
N=C(N)c1ccc(/C=C2/CC(c3ccccc3)C/C(=C\c3ccc(C(=N)N)cc3)C2=O)cc1 (stereo not drawn) | 0.395 | 0.16 | 0.325 | 

The next lines start with the values.

Ki [1] [µM] | Ki [2] [µM] | Ki [3] [µM] | Ki [4] [µM] | Structure (SMILES)
0.39 | 1.5 | 3.7 |  | N=C(N)c1ccc(/C=C2\CCCCCC/C(=C\c3ccc(C(=N)N)cc3)C2=O)cc1
> 0.5 | 0.224 | 0.6 |  | COC(=O)C1C/C(=C/c2ccc(C(=N)N)cc2)C(=O)/C(=C/c2ccc(C(=N)N)cc2)C1 (stereo not drawn)
0.0048 | 0.1 | 1.1 |  | COC(=O)C1C/C(=C/c2ccc(C(=N)N)cc2)C(=O)/C(=C\c2ccc(C(=N)N)cc2)C1 (stereo not drawn)
0.018 | 0.44 | 0.81 |  | N=C(N)c1ccc(/C=C2/CCC/C(=C/c3ccc(C(=N)N)cc3)C2=O)cc1
0.23 | 0.73 | 19.2 |  | N=C(N)c1ccc(/C=C2/CC/C(=C\c3ccc(C(=N)N)cc3)C2=O)cc1
4.6 | 0.59 | 2.2 |  | N=C(N)c1ccc(/C=C2\CC/C(=C\c3ccc(C(=N)N)cc3)C2=O)cc1
 | 0.26 | 0.12 |  | N=C(N)c1ccc(/C=C2/CCC/C(=C\c3ccc(C(=N)N)cc3)C2=O)cc1
0.0028 | 0.19 | 0.29 |  | N=C(N)c1ccc(/C=C2/CCCCCC/C(=C/c3ccc(C(=N)N)cc3)C2=O)cc1
0.13 | 0.03 |  |  | N=C(N)c1ccc(/C=C2/CCCCC/C(=C\c3ccc(C(=N)N)cc3)C2=O)cc1
24.4 | 0.88 | 21.5 |  | N=C(N)c1ccc(/C=C2\CC(C(=O)O)C/C(=C\c3ccc(C(=N)N)cc3)C2=O)cc1 (stereo not drawn)
> 5 | 0.125 | 3.3 |  | CCOC(=O)N1C/C(=C\c2ccc(C(=N)N)cc2)C(=O)/C(=C/c2ccc(C(=N)N)cc2)C1
 | 0.17 |  |  | N=C(N)c1ccc(/C=C2\CCC/C(=C\c3ccc(C(=N)N)cc3)C2=O)cc1
0.0025 | 0.02 | 0.38 |  | CCOC(=O)N1C/C(=C/c2ccc(C(=N)N)cc2)C(=O)/C(=C\c2ccc(C(=N)N)cc2)C1
0.0069 | 0.43 | > 50 |  | N=C(N)c1ccc(/C=C2/CC(C(=O)O)C/C(=C/c3ccc(C(=N)N)cc3)C2=O)cc1 (stereo not drawn)
0.05 | 0.69 | 0.11 |  | N=C(N)c1ccc(/C=C2/CCCC/C(=C/c3ccc(C(N)=O)cc3)C2=O)cc1
1.85 | 0.5 | 0.35 |  | N=C(N)c1ccc(/C=C2\CCCC/C(=C/c3ccc(C(N)=O)cc3)C2=O)cc1
0.32 | 0.34 |  |  | N=C(N)c1ccc(/C=C2/CCCCCC/C(=C\c3ccc(C(=N)N)cc3)C2=O)cc1
> 0.5 | > 0.5 | > 0.5 |  | N=C(N)c1ccc(/C=C2\CCCC/C(=C\c3ccc(C(N)=O)cc3)C2=O)cc1
1.8 | 0.31 | 2.1 |  | N=C(N)c1ccc(/C=C2\CCCCC/C(=C\c3ccc(C(=N)N)cc3)C2=O)cc1
0.225 | 0.061 | 0.63 |  | CCOC(=O)N1C/C(=C/c2ccc(C(=N)N)cc2)C(=O)/C(=C/c2ccc(C(=N)N)cc2)C1
0.0046 | 0.1 | 0.3 |  | N=C(N)c1ccc(/C=C2/CCCCC/C(=C/c3ccc(C(=N)N)cc3)C2=O)cc1
> 5 | 0.072 | 4.4 |  | COC(=O)C1C/C(=C\c2ccc(C(=N)N)cc2)C(=O)/C(=C/c2ccc(C(=N)N)cc2)C1 (stereo not drawn)
